The nature of data set [1]: Cytotoxicity against human Ava5 cells assessed as decrease in cell viability after 72 hrs by XTT assay. It is filed as cell-based. The essentials: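 XTT assay on […] Ava5 cells at 5×10^3 per well with serial dilutions for 72 h at 37 °C in 5% CO₂. CC50 is the concentration giving 50% growth inhibition.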
Data set [2] has as its target T1, Nuclear factor erythroid 2-related factor 2 (Homo sapiens) (UniProt Q16236).
T1 sequence (whole entry): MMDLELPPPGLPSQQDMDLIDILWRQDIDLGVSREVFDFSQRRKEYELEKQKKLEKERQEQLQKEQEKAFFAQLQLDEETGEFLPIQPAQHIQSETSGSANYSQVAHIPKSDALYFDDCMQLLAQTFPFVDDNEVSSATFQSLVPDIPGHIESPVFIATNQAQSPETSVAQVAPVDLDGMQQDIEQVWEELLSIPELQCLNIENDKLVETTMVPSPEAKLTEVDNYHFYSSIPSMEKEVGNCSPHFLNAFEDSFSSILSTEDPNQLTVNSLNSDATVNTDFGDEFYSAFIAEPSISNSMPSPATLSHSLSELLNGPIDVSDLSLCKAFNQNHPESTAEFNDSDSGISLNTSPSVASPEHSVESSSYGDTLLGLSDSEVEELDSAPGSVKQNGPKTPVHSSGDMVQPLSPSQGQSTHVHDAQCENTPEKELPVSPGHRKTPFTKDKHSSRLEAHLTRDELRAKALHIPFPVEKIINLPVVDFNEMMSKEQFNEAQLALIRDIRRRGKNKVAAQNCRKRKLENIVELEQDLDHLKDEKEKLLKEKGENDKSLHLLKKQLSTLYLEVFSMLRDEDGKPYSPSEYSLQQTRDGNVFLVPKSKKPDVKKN
The data set is described as follows: Induction of Nrf2-mediated ARE transactivation in human Ava5 cells transfected with p2xARE-Luc after 3 days. The class given is cell-based. In short, it runs like this:
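Ava5 cells were transfected with the p2xARE-Luc reporter (ARE-driven firefly luciferase), treated for 3 days, and luciferase was measured in lysates. Normalization was to co-transfected pCMV-SEAP. Mean ± SD of three independent experiments.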

Data set [3] has as its system Hepatitis C virus. Nature of the data set: Antiviral activity against HCV infected in human Ava5 cells assessed as inhibition of viral RNA replication at 1 uM after 3 days in presence of HO-1 inhibitor SnPP by RT-qPCR method. The class given is functional, organism-based. The following applies: Hepacivirus hominis. In short, it runs like this:
(§1)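 Ava5 cells were co-incubated for 3 days with test compound at 1 μM plus the HO-1 inhibitor SnPP (tin protoporphyrin IX) at 0–5 μM. Lysates went to western blot for NS5B and GAPDH. RNA went to RT-qPCR normalized to gapdh mRNA. Mean ± SD of three independent experiments.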

Data set [4] is described as follows: Selectivity index, ratio of CC50 for human Ava5 cells to IC50 for HCV. It is filed as toxicity. The following applies: read-out: Ratio CC50/IC50. The essentials:
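SI = CC50/IC50. CC50 comes from 72 h XTT in […] Ava5 cells. IC50 is the concentration giving 50% inhibition of HCV, measured by RT-qPCR after 3 days in Ava5 cells.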

In data set [5] the test system is Hepatitis C virus. The data set is described as follows: Potency index, ratio of ribavirin IC50 to test compound IC50 for HCV. It is filed as functional, Hepacivirus hominis.
Data set [6] concerns Hepatitis C virus. The data set is described as follows: Antiviral activity against HCV infected in human Ava5 cells assessed as inhibition of NS5B protein synthesis at 1 uM after 3 days in presence of HO-1 inhibitor SnPP by Western blot method. It is filed as functional, organism-based. The following applies: Hepacivirus hominis. In short, it runs like this: as §1
Data set [7] has as its system Hepatitis C virus. The data set is described as follows: Antiviral activity against HCV infected in human Ava5 cells assessed as inhibition of NS5B protein synthesis after 3 days by Western blot method. It is filed as functional, organism-based. The following applies: Hepacivirus hominis. In short, it runs like this:
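Ava5 cells, seeded at 5×10^4 per well and grown overnight, were treated for 3 days. Lysates were made in RIPA buffer and 10 µg protein was run on 10% SDS-PAGE. Blots were probed with anti-NS5B, with GAPDH as loading control.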

Data set [8] deals with Hepatitis C virus. The data set is described as follows: (§2) Antiviral activity against HCV infected in human Ava5 cells assessed as inhibition of viral RNA replication after 3 days by RT-qPCR method. It is filed as functional, organism-based, Hepacivirus hominis. In short, it runs like this: (§3)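 Ava5 cells (Huh-7 hepatoma cells carrying an HCV replicon, grown in DMEM/10% FBS with 1 mg·mL⁻¹ G418) were treated for 3 days with a range of concentrations. HCV RNA was measured by RT-qPCR and normalized to cellular gapdh mRNA. Values are mean ± SD of three independent experiments, each in triplicate.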

Data set [9] deals with Hepatitis C virus. The description is as §2. The class given is functional, organism-based, Hepacivirus hominis. The following applies: Ava5, 72 h. In short, it runs like this: as §3

The source made the active and inactive calls. No cut-off for these calls is given here.

As for `COc1ccc(Nc2cc3oc(-c4ccco4)nc3c3ccccc23)cc1`, the CC50 at 72 h in [1] is 144000 nM. Besides, in data set [2], the Activity entry was “Dose-dependent effect”. The inhibition entry in data set [3] and in data set [6] was “inactive” throughout. The selectivity ratio in data set [4] amounted to 229. Further, the “Ratio IC50” value in data set [5] is on record as 21. In addition, the inhibition entry in data set [7] and in data set [8] (Hepacivirus hominis) was “Dose-dependent effect” throughout. In addition, the 50% inhibitory concentration (IC50) in data set [8] (Ava5, 72 h) is 820 nM; in data set [9], 630 nM.

Values taken from ChEMBL document CHEMBL4138248, “Discovery of naphtho[1,2-d]oxazole derivatives as potential anti-HCV agents through inducing heme oxygenase-1 expression” (Eur J Med Chem, 2018).
